Data as given in ChEMBL document CHEMBL1150374, “Synthesis and anticonvulsant activity of aromatic tetramethylcyclopropanecarboxamide derivatives” (Bioorg Med Chem, 2008).
Active and inactive are the calls of the source. The calls are words filed in the database; no cut-off is given here.

Assays:
[1] = species: Mus musculus; assay: Anticonvulsant activity against maximal electroshock-induced seizures in mouse model; assay type: functional
Method in brief: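 Compounds given ip to mice at 100 or 300 mg/kg, dosed at 0.01 mL per gram body weight. Maximal electroshock seizures were tested at 0.5, 2 and 4 h after dosing. Activity is reported as animals protected over animals tested, with neurotoxicity scored alongside.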

[2] = tested on: Mus musculus; assay: Anticonvulsant activity against scMet-induced seizures in mouse model at 300 mg/kg, ip after 4 hrs; assay type: functional, organism-based; set-up: dose 300 mg/kg
Method in brief: (§1)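 Mice dosed intraperitoneally at 300 mg/kg, in a dosing volume of 0.01 mL per gram body weight. Seizure protection was scored at the stated time after dosing. Activity is expressed as the number of animals protected over the number tested.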

[3] = tested on: Mus musculus; assay: Anticonvulsant activity against scMet-induced seizures in mouse model at 300 mg/kg, ip after 0.5 hrs; assay type: functional, organism-based; set-up: dose 300 mg/kg; method in brief: as §1
[4] = tested on: Mus musculus; assay: Anticonvulsant activity against maximal electroshock-induced seizures in mouse model at 300 mg/kg, ip after 4 hrs; assay type: functional, organism-based; set-up: dose 300 mg/kg; method in brief: as §1
[5] = tested on: Mus musculus; assay: Anticonvulsant activity against maximal electroshock-induced seizures in mouse model at 300 mg/kg, ip after 0.5 hrs; assay type: functional, organism-based; set-up: dose 300 mg/kg; method in brief: as §1
[6] = tested on: Rattus norvegicus; assay: Anticonvulsant activity against scMet-induced seizures in orally dosed rat model; assay type: functional; settings: po
Method in brief: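 Rats dosed orally in a volume of 0.04 mL per 10 g body weight. ED50 was determined with 95% confidence intervals by probit analysis.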

[7] = tested on: Rattus norvegicus; assay: Anticonvulsant activity against maximal electroshock-induced seizures in orally dosed rat model; assay type: functional; settings: po
[8] = Toxicity in orally dosed rat by rotarod test; assay type: organism-based; settings: in vivo, po
Method in brief: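 Rats dosed orally in a volume of 0.04 mL per 10 g body weight. Dose was varied until four points were established between the level causing no minimal motor impairment in any animal and the level at which all animals were impaired. TD50 was derived with 95% confidence intervals by probit analysis.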

[9] = tested on: Mus musculus; assay: Anticonvulsant activity against maximal electroshock-induced seizures in mouse model at 300 mg/kg, ip after 2 hrs; assay type: functional, organism-based; set-up: dose 300 mg/kg; method in brief: as §1
[10] = species: Rattus norvegicus; assay: Protective index, ratio of TD50 for rat by rotarod test to ED50 for rat by MES test; assay type: functional
Method in brief: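 PI was calculated as TD50/ED50 from oral dosing in rats. Both values were derived by probit analysis.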

[11] = tested on: Mus musculus; assay: Anticonvulsant activity against scMet-induced seizures in mouse model at 100 mg/kg; assay type: functional

Structure (SMILES)	Activity [2]	Activity [3]	Activity [4]	Activity [5]	further results
CCCC(CCC)C(=O)NCc1ccc(S(N)(=O)=O)cc1					ED50 [1]: 16 mg/kg
CC1(C)C(C(=O)NCc2ccccc2Cl)C1(C)C	inactive	inactive	inactive	inactive	
CCCC(CCC)C(=O)O [VALPROIC ACID]					ED50 [6]: 646 mg/kg
CC1(C)C(C(=O)NCc2ccccc2)C1(C)C	inactive	Active	inactive	Active	
CC1(C)C(C(=O)NCCCc2ccccc2)C1(C)C	inactive	inactive	inactive	inactive	
CC(C(O)c1ccccc1)N(C)C(=O)C1C(C)(C)C1(C)C (stereo unspecified)	inactive	inactive	inactive	inactive	
CC(NC(=O)C1C(C)(C)C1(C)C)c1ccccc1 (stereo unspecified)	inactive	inactive	inactive	inactive	
NS(=O)(=O)Cc1noc2ccccc12 [ZONISAMIDE]					ED50 [7]: 21 mg/kg; ED50 [6]: > 300 mg/kg; TD50 [8]: 192 mg/kg
CC1(C)C(C(=O)Nc2ccc(S(N)(=O)=O)cc2)C1(C)C	inactive	inactive		inactive	ED50 [7]: 26 mg/kg; ED50 [6]: > 100 mg/kg; Activity [9]: Active; TD50 [8]: > 500 mg/kg
CONC(=O)C1C(C)(C)C1(C)C					PI [10]: 10; ED50 [6]: 35 mg/kg
CC1(C)C(C(=O)NC(N)=O)C1(C)C [2,2,3,3-TETRAMETHYLCYCLOPROPANECARBONYLUREA]					ED50 [7]: 29 mg/kg
CC(=O)c1ccc(NC(=O)C2C(C)(C)C2(C)C)cc1	inactive	inactive	Active	inactive	
Cc1cccc(C)c1OCC(C)N (stereo unspecified) [MEXILETINE]					ED50 [1]: 10 mg/kg
CC1(C)C(C(=O)NCCc2c[nH]c3ccccc23)C1(C)C	inactive	inactive	inactive	inactive	
CC1(C)C(C(=O)NCc2ccc(F)cc2)C1(C)C	inactive	inactive	inactive	inactive	
CCCC(CCC)C(=O)NCc1ccccc1 [VALPROYLBENZYLAMIDE]					Activity [11]: 50%
CC1(C)C(C(=O)Nc2cc(Cl)c(S(N)(=O)=O)cc2S(N)(=O)=O)C1(C)C	inactive	inactive	inactive	inactive	
CC1(C)C(C(=O)NC(=O)Nc2ccccc2)C1(C)C	inactive	inactive	inactive	inactive	
CC1(C)C(C(=O)NCc2ccc(S(N)(=O)=O)cc2)C1(C)C	inactive	inactive		inactive	
Cc1cccc(C)c1OCC(C)NC(=O)C1C(C)(C)C1(C)C (stereo unspecified)	inactive	inactive	inactive	inactive	
CC1(C)C(C(=O)Nc2ccccc2)C1(C)C	inactive	inactive	inactive	inactive	
CC1(C)C(C(=O)NCCc2ccccc2)C1(C)C	inactive	Active	inactive	inactive	
CC(CNC(=O)C1C(C)(C)C1(C)C)c1ccccc1 (stereo unspecified)	inactive	inactive	inactive	inactive	
